Laboratory results published in ChEMBL document CHEMBL1671867, “Novel polymyxin derivatives carrying only three positive charges are effective antibacterial agents” (Antimicrob Agents Chemother, 2008).
≈ marks a conversion by molar mass, not a printed value. Calls of active or inactive are those of the source. No cut-off for these calls is given here. Bridge positions count the residues as written; N and C are the ends. Square brackets hold non-standard residues; d marks the D form. Peptide text beside a SMILES is read from it. * marks the point of attachment. Decanoyl = CCCCCCCCCC(=O)*; Dab = NCC[C@H](N)C(=O)O

What was measured:
V79 = experiment: Cytotoxicity against chinese hamster V79 cells at […] to 128 ug/ml after 24 hrs; format: cell-based, Cricetulus griseus; details: v79, 24 h
[1] = Inhibition of [3H]gentamicin binding to brush border membrane of renal cortex
Procedure, shortened: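 Brush border membrane vesicles prepared from male albino rat renal cortex by Mg2+-EGTA precipitation. Incubated with 20 μM [3H]gentamicin in 10 mM HEPES pH 7.5 with 300 mM mannitol, with or without compound, 60 min at 4°C. Then filtered, washed, and bound radioactivity counted by scintillation. IC50 fitted with the Hill equation.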

Citrobacter freundii = experiment: Antibacterial activity against Citrobacter freundii ATCC 8090 by CLSI M7-A7 agar dilution method; format: functional
Acinetobacter baumannii [2] = experiment: Antibacterial activity against Acinetobacter baumannii by CLSI M7-A7 agar dilution method; format: functional
Enterobacter cloacae [3] = experiment: Antibacterial activity against Enterobacter cloacae CCUG52947 by CLSI M7-A7 agar dilution method; format: functional
Acinetobacter baumannii [4] = experiment: Antibacterial activity against Acinetobacter baumannii ATCC 19606 by CLSI M7-A7 agar dilution method; format: functional
Escherichia coli [5] = experiment: Antibacterial activity against Escherichia coli IH3080 assessed as growth inhibition at 10 ug after 18 hrs by […] in presence of 1 ug/ml rifampin; format: functional
Escherichia coli [6] = experiment: Antibacterial activity against Escherichia coli by CLSI M7-A7 agar dilution method; format: functional
Procedure, shortened: (§1)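 Agar dilution on Mueller-Hinton agar with test substance at 0.25 to 32 μg/ml in twofold steps. Spots of about 10^4 CFU applied with a multipoint inoculator.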

Enterobacter cloacae [7] = experiment: Antibacterial activity against Enterobacter cloacae by CLSI M7-A7 agar dilution method; format: functional
Escherichia coli [8] = experiment: Antibacterial activity against Escherichia coli ATCC […] by CLSI M7-A7 agar dilution method; format: functional
Staphylococcus aureus = experiment: Antibacterial activity against Staphylococcus aureus ATCC 25923 by CLSI M7-A7 agar dilution method; format: functional; procedure, shortened: as §1
Escherichia coli [9] = experiment: Antibacterial activity against Escherichia coli IH3080 assessed as growth inhibition at 10 ug after 18 hrs by […]; format: functional
Klebsiella oxytoca [10] = experiment: Antibacterial activity against Klebsiella oxytoca CCUG51683 by CLSI M7-A7 agar dilution method; format: functional; procedure, shortened: as §1
Klebsiella pneumoniae [11] = experiment: Antibacterial activity against Klebsiella pneumoniae by CLSI M7-A7 agar dilution method; format: functional; procedure, shortened: as §1
Klebsiella oxytoca [12] = experiment: Antibacterial activity against Klebsiella oxytoca ATCC 13182 by CLSI M7-A7 agar dilution method; format: functional; procedure, shortened: as §1
Candida albicans = experiment: Antibacterial activity against Candida albicans ATCC 28366 by CLSI M7-A7 agar dilution method; format: functional
Klebsiella pneumoniae [13] = experiment: Antibacterial activity against Klebsiella pneumoniae CCUG45421 by CLSI M7-A7 agar dilution method; format: functional; procedure, shortened: as §1
Escherichia coli [14] = experiment: Antibacterial activity against Escherichia coli IH3080 assessed as reduction in bacterial count at 2 ug/ml using 2 day old compound stock solution; format: functional; design: scale not given: the % may be the effect or the level left
Enterobacter cloacae [15] = experiment: Antibacterial activity against Enterobacter cloacae ATCC 23355 by CLSI M7-A7 agar dilution method; format: functional
Escherichia coli [16] = experiment: Antibacterial activity against Escherichia coli SC 9252 by CLSI M7-A7 agar dilution method; format: functional
Serratia marcescens = experiment: Antibacterial activity against Serratia marcescens ATCC 8100 by CLSI M7-A7 agar dilution method; format: functional; procedure, shortened: as §1
Escherichia coli [17] = experiment: Antibacterial activity against Escherichia coli SC 9253 by CLSI M7-A7 agar dilution method; format: functional; procedure, shortened: as §1
Escherichia coli [18] = experiment: Antibacterial activity against Escherichia coli IH3080 by CLSI M7-A7 agar dilution method; format: functional
Pseudomonas aeruginosa = experiment: Antibacterial activity against Pseudomonas aeruginosa ATCC 27853 by CLSI M7-A7 agar dilution method; format: functional; procedure, shortened: as §1
Escherichia coli [19] = experiment: Antibacterial activity against Escherichia coli IH3080 assessed as reduction in bacterial count at 2 ug/ml using fresh compound stock solution; format: functional, organism-based

**Q.** Which Activity (V79) does the source give for `CCCCCCCCCC(=O)N[C@H](C(=O)N[C@H](CO)C(=O)N[C@H]1CCNC(=O)[C@H]([C@@H](C)O)NC(=O)[C@H](CCN)NC(=O)[C@H](CCN)NC(=O)[C@H](CC(C)C)NC(=O)[C@@H](Cc2ccccc2)NC(=O)[C@H](CCN)NC1=O)[C@@H](C)O` (Decanoyl-T[dS][Dab][Dab][dF]L[Dab][Dab]T; lactam 3-C) here?
**A.** Non-toxic

**Q.** And the IC50 [1]?
**A.** 198 µM

**Q.** For `CCCCCCCC(=O)N[C@H](C(=O)N[C@H](CO)C(=O)N[C@H]1CCNC(=O)[C@H]([C@@H](C)O)NC(=O)[C@H](CCN)NC(=O)[C@H](CCN)NC(=O)[C@H](CC(C)C)NC(=O)[C@@H](Cc2ccccc2)NC(=O)[C@H](CCN)NC1=O)[C@@H](C)O`, which MIC (Citrobacter freundii) is on record?
**A.** 2 µg/mL (≈ 1.86 µM)

**Q.** And the MIC (Acinetobacter baumannii [2])?
**A.** 4 µg/mL (≈ 3.72 µM)

**Q.** What about the MIC (Enterobacter cloacae [3]) of the same molecule?
**A.** 2 µg/mL (≈ 1.86 µM)

**Q.** And the MIC (Acinetobacter baumannii [4])?
**A.** 8 µg/mL (≈ 7.43 µM)

**Q.** And the “inhibition zone (IZ)” value (Escherichia coli [5])?
**A.** 214 mm2

**Q.** And the MIC (Escherichia coli [6])?
**A.** 0.5 µg/mL (≈ 0.465 µM)

**Q.** What about the MIC (Enterobacter cloacae [7]) of the same molecule?
**A.** 2 µg/mL (≈ 1.86 µM)

**Q.** What about the MIC (Escherichia coli [8]) of the same molecule?
**A.** 1 µg/mL (≈ 0.929 µM)

**Q.** And the MIC (Staphylococcus aureus)?
**A.** > 32 µg/mL

**Q.** And the “inhibition zone (IZ)” value (Escherichia coli [9])?
**A.** 171 mm2

**Q.** And the MIC (Klebsiella oxytoca [10])?
**A.** 2 µg/mL (≈ 1.86 µM)

**Q.** And the MIC (Klebsiella pneumoniae [11])?
**A.** 1 µg/mL (≈ 0.929 µM)

**Q.** What about the MIC (Klebsiella oxytoca [12]) of the same molecule?
**A.** 2 µg/mL (≈ 1.86 µM)

**Q.** What about the MIC (Candida albicans) of the same molecule?
**A.** > 32 µg/mL

**Q.** What about the MIC (Klebsiella pneumoniae [13]) of the same molecule?
**A.** 4 µg/mL (≈ 3.72 µM)

**Q.** And the Activity (Escherichia coli [14])?
**A.** 98%

**Q.** And the MIC (Enterobacter cloacae [15])?
**A.** 2 µg/mL (≈ 1.86 µM)

**Q.** And the MIC (Escherichia coli [16])?
**A.** 32 µg/mL (≈ 29.7 µM)

**Q.** And the MIC (Serratia marcescens)?
**A.** > 32 µg/mL

**Q.** And the MIC (Escherichia coli [17])?
**A.** > 32 µg/mL

**Q.** What about the MIC (Escherichia coli [18]) of the same molecule?
**A.** 1 µg/mL (≈ 0.929 µM)

**Q.** And the MIC (Pseudomonas aeruginosa)?
**A.** 8 µg/mL (≈ 7.43 µM)

**Q.** With `CCCCCCCC(=O)N[C@H](C(=O)N[C@H](CO)C(=O)N[C@H]1CCNC(=O)[C@H]([C@@H](C)O)NC(=O)[C@H](CCN)NC(=O)[C@H](CCN)NC(=O)[C@H](CC(C)C)NC(=O)[C@H](Cc2ccccc2)NC(=O)[C@H](CCN)NC1=O)[C@@H](C)O` as the molecule, how does the Activity (Escherichia coli [19]) read?
**A.** Active

**Q.** With `CCCCCCCC(=O)N[C@H](C(=O)N[C@H](CO)C(=O)N[C@H]1CCNC(=O)[C@H]([C@@H](C)O)NC(=O)[C@H](CCN)NC(=O)[C@H](CCN)NC(=O)[C@H](CC(C)C)NC(=O)[C@@H](Cc2ccccc2)NC(=O)[C@H](CCN)NC1=O)[C@@H](C)O.CS(=O)(=O)[O-].[Na+]` as the molecule, how does the Activity (Escherichia coli [14]) read?
**A.** 90%
